Laboratory results as given in ChEMBL document CHEMBL4364301 (Eur J Med Chem, 2019).

Columns and labels:
[1] = system: CWR22R; experiment: Antiproliferative activity against human 22Rv1 cells assessed as reduction in cell growth incubated for 96 hrs by propidium iodide based 2D monolayer assay; assay type: functional; settings: 22Rv1, 96 h
Procedure, shortened: (§1)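 After 24 h recovery, compound in medium or medium alone (control wells) was added at 10 half-log concentrations from 0.0032 to 100 µM, in triplicate, with at most 0.3% DMSO. After 96 h, wells were PBS-washed, stained with 7 µg/ml PI and 0.1% Triton X-100, and fluorescence read at 530/620 nm. IC50 came from a 4-parameter fit, geometric mean.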

[2] = system: VCaP; experiment: Antiproliferative activity against human VCaP cells assessed as T/C value at 3.2 x 10^-3 uM incubated for 96 hrs by propidium iodide based 2D monolayer assay; assay type: functional
Procedure, shortened: (§2)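 VCaP cells in RPMI 1640 with 10% FCS at 37 °C, 5% CO2, seeded 4,000–20,000 cells/well and left 24 h before dosing. Compounds from DMSO stocks were diluted in half-log steps in medium, 10 concentrations 0.0032–100 μM, triplicate wells, max 0.3% DMSO. After 96 h, cells were washed, stained with 7 μg/ml propidium iodide plus 0.1% Triton X-100 for 1–2 h at room temperature, and fluorescence read at ex 530/em 620 nm.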

[3] = system: VCaP; experiment: Antiproliferative activity against human VCaP cells assessed as T/C value at 1 x 10^1 uM incubated for 96 hrs by propidium iodide based 2D monolayer assay; assay type: functional
Procedure, shortened: as §1, with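 “Cells were kept in RPMI 1640 with 25 mM HEPES, 10% FCS and gentamicin at 37 °C under 5% CO2, and plated at 4,000-20,000 cells/well. After 24” for “After 24”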

[4] = system: VCaP; experiment: Antiproliferative activity against human VCaP cells assessed as T/C value at 3.2 x 10^1 uM incubated for 96 hrs by propidium iodide based 2D monolayer assay; assay type: functional; procedure, shortened: as §2
[5] = system: LNCaP; experiment: Antiproliferative activity against human LNCAP cells assessed as T/C value at 3.2 x 10^-3 uM incubated for 96 hrs by propidium iodide based 2D monolayer assay; assay type: functional
Procedure, shortened: as §1, with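 “Cells were kept in RPMI 1640 with 25 mM HEPES, 10% FCS and gentamicin at 37 °C under 5% CO2, and plated at 4,000-20,000 cells/well. After 24” for “After 24”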

[6] = system: LNCaP; experiment: Antiproliferative activity against human LNCAP cells assessed as T/C value at 1 x 10^-1 uM incubated for 96 hrs by propidium iodide based 2D monolayer assay; assay type: functional
Procedure, shortened: as §1, with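 “Cells were kept in RPMI 1640 with 25 mM HEPES, 10% FCS and gentamicin at 37 °C under 5% CO2, and plated at 4,000-20,000 cells/well. After 24” for “After 24”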

[7] = system: LNCaP; experiment: Antiproliferative activity against human LNCAP cells assessed as T/C value at 3.2 x 10^1 uM incubated for 96 hrs by propidium iodide based 2D monolayer assay; assay type: functional
Procedure, shortened: as §1, with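 “Cells were kept in RPMI 1640 with 25 mM HEPES, 10% FCS and gentamicin at 37 °C under 5% CO2, and plated at 4,000-20,000 cells/well. After 24” for “After 24”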

[8] = system: LNCaP; experiment: Antiproliferative activity against human LNCAP cells assessed as T/C value at 1 x 10^2 uM incubated for 96 hrs by propidium iodide based 2D monolayer assay; assay type: functional
Procedure, shortened: as §1, with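 “Cells were kept in RPMI 1640 with 25 mM HEPES, 10% FCS and gentamicin at 37 °C under 5% CO2, and plated at 4,000-20,000 cells/well. After 24” for “After 24”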

[9] = system: CWR22R; experiment: Antiproliferative activity against human 22Rv1 cells assessed as T/C value at 3.2 x 10^-2 uM incubated for 96 hrs by propidium iodide based 2D monolayer assay; assay type: functional
Procedure, shortened: as §1, with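 “Cells were kept in RPMI 1640 with 25 mM HEPES, 10% FCS and gentamicin at 37 °C under 5% CO2, and plated at 4,000-20,000 cells/well. After 24” for “After 24”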

[10] = system: CWR22R; experiment: Antiproliferative activity against human 22Rv1 cells assessed as T/C value at 3.2 x 10^1 uM incubated for 96 hrs by propidium iodide based 2D monolayer assay; assay type: functional
Procedure, shortened: as §1, with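 “Cells were kept in RPMI 1640 with 25 mM HEPES, 10% FCS and gentamicin at 37 °C under 5% CO2, and plated at 4,000-20,000 cells/well. After 24” for “After 24”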

[11] = system: DU-145; experiment: Antiproliferative activity against human DU145 cells assessed as T/C value at 1 x 10^-2 uM incubated for 96 hrs by propidium iodide based 2D monolayer assay; assay type: functional; procedure, shortened: as §1
[12] = system: DU-145; experiment: Antiproliferative activity against human DU145 cells assessed as T/C value at 3.2 x 10^1 uM incubated for 96 hrs by propidium iodide based 2D monolayer assay; assay type: functional
Procedure, shortened: as §1, with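 “Cells were kept in RPMI 1640 with 25 mM HEPES, 10% FCS and gentamicin at 37 °C under 5% CO2, and plated at 4,000-20,000 cells/well. After 24” for “After 24”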

[13] = Metabolic stability in liver microsomes (unknown origin) assessed as intrinsic clearance per mg of protein at 3 uM measured upto 45 mins in presence of NADPH by LC-MS/MS analysis; assay type: ADME, Microsome; settings: read-out: CLH
Procedure, shortened: (§3)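 Pooled liver microsomes at 0.5 mg/mL protein in 0.1 M phosphate buffer pH 7.4 were incubated with 3 μM compound (0.25% DMSO) at 37 °C. Reactions were started with 1 mM NADPH and sampled at 0, 5, 15, 30 and 45 min. A minus-NADPH control ran for 45 min. Reactions were quenched in methanol and analysed by LC-MS/MS to give CLint and t1/2.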

[14] = Metabolic stability in liver microsomes (unknown origin) assessed as half life at 3 uM measured upto 45 mins in presence of NADPH by LC-MS/MS analysis; assay type: ADME, Microsome; procedure, shortened: as §3
[15] = Protein binding in plasma (unknown origin) at 5 uM by LC-MS/MS analysis; assay type: ADME, cell-free; settings: read-out: PPB (converted)
Procedure, shortened: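 Compound at 5 μM final in 100% plasma was dialysed against pH 7.4 buffer by equilibrium dialysis at 37 °C. Both sides were quantified by LC-MS/MS, unbound fraction was calculated, and results are given as % bound from duplicate experiments.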

[16] = biological target: hERG (KCNH2) (Homo sapiens, UniProt Q12809); experiment: Inhibition of human ERG expressed in CHO cells at 25 uM by whole-cell voltage-clamp analysis relative to control; assay type: cell-based; settings: CHO cells expressing human ERG
Chain of hERG (KCNH2) (Q12809 whole entry): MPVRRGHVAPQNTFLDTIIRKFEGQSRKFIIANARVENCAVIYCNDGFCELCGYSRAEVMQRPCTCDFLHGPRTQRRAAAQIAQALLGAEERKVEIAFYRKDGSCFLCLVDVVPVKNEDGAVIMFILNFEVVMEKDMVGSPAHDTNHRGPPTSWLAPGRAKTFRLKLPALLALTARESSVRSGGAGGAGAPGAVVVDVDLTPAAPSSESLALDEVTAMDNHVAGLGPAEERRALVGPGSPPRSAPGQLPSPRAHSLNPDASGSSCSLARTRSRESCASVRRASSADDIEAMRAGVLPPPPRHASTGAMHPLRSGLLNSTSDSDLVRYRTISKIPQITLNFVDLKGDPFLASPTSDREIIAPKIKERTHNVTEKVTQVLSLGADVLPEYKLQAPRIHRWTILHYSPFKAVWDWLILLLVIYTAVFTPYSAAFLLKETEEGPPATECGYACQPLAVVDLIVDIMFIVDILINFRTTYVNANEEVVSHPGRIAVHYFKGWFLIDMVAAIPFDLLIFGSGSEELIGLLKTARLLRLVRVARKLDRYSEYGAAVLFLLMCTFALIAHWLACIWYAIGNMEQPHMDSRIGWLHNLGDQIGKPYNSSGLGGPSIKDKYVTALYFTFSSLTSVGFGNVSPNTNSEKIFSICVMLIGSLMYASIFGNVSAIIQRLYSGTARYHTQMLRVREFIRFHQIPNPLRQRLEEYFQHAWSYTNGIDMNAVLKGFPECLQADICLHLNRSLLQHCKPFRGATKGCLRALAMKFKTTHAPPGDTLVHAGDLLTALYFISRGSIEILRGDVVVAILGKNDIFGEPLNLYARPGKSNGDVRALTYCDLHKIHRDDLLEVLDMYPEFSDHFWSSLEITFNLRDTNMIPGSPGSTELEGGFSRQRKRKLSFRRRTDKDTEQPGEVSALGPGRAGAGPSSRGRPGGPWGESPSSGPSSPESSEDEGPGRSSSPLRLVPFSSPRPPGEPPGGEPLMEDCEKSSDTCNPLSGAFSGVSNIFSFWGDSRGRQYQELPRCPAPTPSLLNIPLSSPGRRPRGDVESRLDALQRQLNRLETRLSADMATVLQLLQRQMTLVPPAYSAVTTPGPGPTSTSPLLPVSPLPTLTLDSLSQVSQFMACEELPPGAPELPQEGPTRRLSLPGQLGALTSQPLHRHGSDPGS
Procedure, shortened: (§4)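 CHO cells expressing hERG were held in Dulbecco's PBS with Ca/Mg, pH 7–7.2, at room temperature. Tail currents were recorded by automated whole-cell voltage clamp after 300 s exposure. […] Quinidine served as positive control and 0.25% DMSO buffer as negative control.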

[17] = biological target: Voltage-gated inwardly rectifying potassium channel KCNH2 (Homo sapiens, UniProt Q12809); experiment: Inhibition of human ERG expressed in CHO cells by whole-cell voltage-clamp analysis; assay type: cell-based; procedure, shortened: as §4
Chain of Voltage-gated inwardly rectifying potassium channel KCNH2 (Q12809 whole entry): as above

Row | SMILES | IC50 [1] [µM] | IC70 [1] [µM] | T/C [2] | T/C [3] | T/C [4] | T/C [5] | T/C [6] | T/C [7] [%] | T/C [8] | T/C [9] | T/C [10] | T/C [11] | T/C [12] [%] | microsomal CLint at 3 µM [13] [µL/min/mg] | half-life at 3 µM [14] [h] | fraction unbound at 5 µM [15] | inhibition at 25 µM [16] [%] | IC50 [17] [µM]
1 | CC(O)(COc1cccc(S(F)(F)(F)(F)F)c1)C(=O)Nc1cc(C(F)(F)F)cc(C(F)(F)F)c1 (racemic) | 2.3 | 3.17 | 111% | 32% | 5% | 88% | 98% | 1 | 2% | 109% | 2% | 101% | 3 |  |  |  |  | 
2 | CC(O)(COc1ccc(S(F)(F)(F)(F)F)cc1)C(=O)Nc1cc(C(F)(F)F)cc(C(F)(F)F)c1 (racemic) | 3.2 | 4.07 | 105% | 21% | 4% | 92% | 100% | 2 | 1% | 105% | 7% | 104% | 6 | 3.08 | 7.5 | 0.091 | 13.4 | > 25
3 | CC(O)(COc1cc(C(F)(F)F)cc(C(F)(F)F)c1)C(=O)Nc1cccc(S(F)(F)(F)(F)F)c1 (racemic) | 6.5 | 7.75 | 97% | 37% | 4% | 89% | 76% | 1 | 2% | 110% | 4% | 104% | 5 |  |  |  |  | 
4 | CC(O)(COc1cccc(S(F)(F)(F)(F)F)c1)C(=O)Nc1ccc([N+](=O)[O-])c(C(F)(F)F)c1 (racemic) | 5.4 | 5.77 to 6.98 | 103 - 109% | 22% | 2 - 4% | 92 - 98% | 87 - 113% | -1 | 1 - 2% | 108 - 110% | 2% | 115 - 122% | 1 | 3.21 | 7.18 | 0.015 | 38.1 | > 25
5 | CC(O)(COc1cc(C(F)(F)F)cc(C(F)(F)F)c1)C(=O)Nc1ccc(S(F)(F)(F)(F)F)cc1 (racemic) | 7 | 8.27 | 101% | 23% | 6% | 90% | 99% | 2 | 3% | 99% | 8% | 103% | 5 |  |  |  |  | 
6 | CC(O)(COc1ccccc1C(F)(F)F)C(=O)Nc1ccc(S(F)(F)(F)(F)F)cc1 (racemic) | 1.4 |  | 97 - 98% | 11 - 28% | 3 - 11% | 91 - 100% | 83 - 84% | 1 | 1 - 2% | 100 - 108% | 1 - 3% | 103 - 119% | 4 | 22 | 1.05 | 0.014 | 26.3 | > 25
